Experimental data taken from ChEMBL document CHEMBL4316593 (Eur J Med Chem, 2019).
Activity calls are given as the source filed them. No cut-off for these calls is given here.

Test system: U-87 MG
Assay: Cytotoxicity against human U87 cells assessed as reduction in cell proliferation at 100 uM measured after 48 hrs by trypan blue dye-based cell counting analysis
Assay type: functional
Settings: U-87MG ATCC
Summary of the method: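 Trypan blue viability assay. U87 (MEM, 10% FBS) or LN229 (DMEM, 5% FBS) cells were treated for 48hrs. Screening used 100 μM; the dose-response used 100, 75, 50, 25 and 10 μM. Cells were pelleted at 1200 rpm and live/dead cells counted by automated counter. Mortality % was taken relative to the DMSO control, and IC₅₀ derived from the dose-response curve. Cisplatin served as positive control.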

SMILES	Activity
CC(=O)/C(=N\Nc1ccc([N+](=O)[O-])cc1O)C(=O)c1ccccc1	Active
CC(=O)/C(=N\Nc1cc(S(=O)(=O)O)cc(S(=O)(=O)O)c1O)C(=O)c1ccccc1	inactive
